# ChEMBL document CHEMBL1127046, “Antitumor agents. 3. Synthesis and biological activity of 4 beta-alkyl derivatives containing hydroxy, amino, and amido groups of 4'-O-demethyl-4-desoxypodophyllotoxin as antitumor agents” (J Med Chem, 1993)
# Legend:
# [1] = system: L1210; experiment: Increase in life span at the dose of 2.5 (mg/kg/day); format: functional, Mus musculus
# [2] = system: P388; experiment: Cytotoxicity against P388 leukemia; format: functional, cell-based; conditions: Mus musculus
# [3] = Inhibition of DNA topoisomerase II from rat liver measured as 50% reduction in the amount of minicircle DNA relative to the control
# [4] = target: Tubulin (Bos taurus, UniProt Q6B856+Q862L2+Q862F3); experiment: Drug concentration needed to produce a 50% reduction of bovine brain tubulin polymerization relative to the control
# [5] = system: L1210; experiment: The number of mice survived for 30 days at the dose of 40 (mg/kg/day); format: functional, Mus musculus
# [6] = system: L1210; experiment: Antitumor activity in vivo expressed as the percentage increase in life span at the dose of 40 (mg/kg/day); format: functional, Mus musculus
# [7] = system: L1210; experiment: The number of mice survived for 30 days at the dose of 20 (mg/kg/day); format: functional, Mus musculus
# [8] = system: L1210; experiment: Antitumor activity in vivo expressed as the percentage increase in life span at the dose of 20 (mg/kg/day); format: functional, Mus musculus
# [9] = system: ACHN; experiment: Inhibition of growth of renal cancer ACHN cell line; format: functional; conditions: Homo sapiens, read-out: ED50 (the source's name)
# How it was run: (§1)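 Human tumour cell lines plated and grown 24 h in a CO2 incubator, then exposed to compound for 96 or 4 h. Cells counted by hemocytometer. IC50 is the concentration giving 50% reduction in cell number versus untreated control.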
# [10] = system: A549; experiment: Inhibition of growth of lung non-small cell carcinoma A-549 cell line; format: functional; conditions: Homo sapiens, read-out: ED50 (the source's name)
# How it was run: (§2)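 Cells were seeded and cultured for 24 h, then exposed to drug for 96 or 4 h. Cells were counted by hemocytometer. IC50 is the concentration giving a 50% reduction in cell number relative to control.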
# [11] = Inhibition of growth of colon carcinoma COLO 2-1 cell line; format: functional; conditions: Homo sapiens, read-out: ED50 (the source's name); how it was run: as §2
# [12] = system: COLO 320DM; experiment: Inhibition of growth of colon carcinoma COLO 320DM; format: functional; conditions: Homo sapiens, read-out: ED50 (the source's name); how it was run: as §2
# [13] = species on record: Homo sapiens; experiment: Inhibition of growth of hepatoma HLE cell line; format: functional; conditions: read-out: ED50 (the source's name); how it was run: as §2
# [14] = Inhibition of growth of renal cancer G-402 cell line; format: functional; conditions: Homo sapiens, read-out: ED50 (the source's name); how it was run: as §1
# [15] = Inhibition of growth of hepatoma HLF cell line; format: functional; conditions: Homo sapiens, read-out: ED50 (the source's name); how it was run: as §2
# [16] = system: L1210; experiment: The number of mice survived for 30 days; format: functional, Mus musculus
# [17] = system: L1210; experiment: Antitumor activity in vivo expressed as the percentage increase in life span at the dose of 10 (mg/kg/day); format: functional, Mus musculus
# [18] = system: Lewis lung carcinoma cell line; experiment: Antitumor activity in vivo expressed as the percentage increase in life span at the dose of 4 (mg/kg/day); (p<0.001); format: functional, Mus musculus
# [19] = system: Lewis lung carcinoma cell line; experiment: Antitumor activity in vivo expressed as the percentage increase in life span at the dose of 7 (mg/kg/day); (p<0.001); format: functional, Mus musculus
# [20] = system: Lewis lung carcinoma cell line; experiment: Antitumor activity in vivo expressed as the percentage increase in life span at the dose of 12 (mg/kg/day); (p<0.001); format: functional, Mus musculus
# [21] = system: Lewis lung carcinoma cell line; experiment: Antitumor activity in vivo expressed as the percentage increase in life span at the dose of 2.32 (mg/kg/day); (p<0.005); format: functional, Mus musculus
# [22] = system: Lewis lung carcinoma cell line; experiment: Antitumor activity in vivo expressed as the percentage increase in life span at the dose of 21 (mg/kg/day); (p<0.005); format: functional, Mus musculus
# [23] = system: Lewis lung carcinoma cell line; experiment: Mean body weight change at the dose of 7 (mg/kg/day); format: functional, Mus musculus
# How it was run: (§3)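 Male BDF1 mice (5 weeks) given 3.2 x 10^5 Lewis lung carcinoma cells iv on day 0, then dosed iv on days 1–5. Seven mice per group, 14 controls. Mean body weight change (g) taken from day 0 to day 6.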
# [24] = system: Lewis lung carcinoma cell line; experiment: Mean body weight change at the dose of 12 (mg/kg/day); format: functional, Mus musculus; how it was run: as §3
# [25] = system: Lewis lung carcinoma cell line; experiment: Mean body weight change at the dose of 2.3 (mg/kg/day); format: functional, Mus musculus; how it was run: as §3
# [26] = system: Lewis lung carcinoma cell line; experiment: Mean body weight change at the dose of 21 (mg/kg/day); format: functional, Mus musculus; how it was run: as §3
# [27] = system: Lewis lung carcinoma cell line; experiment: Mean body weight change at the dose of 4 (mg/kg/day); format: functional, Mus musculus; how it was run: as §3
# [28] = system: P388; experiment: Increased life span at the P388 dose of 4 (mg/kg/day); format: functional, Mus musculus
# How it was run: (§4)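 P388 leukaemia, 1 × 10^6 cells given sc to male CDF1 mice (5 weeks old) on day 0. Drug was dosed iv on days 1–5 in saline with 3.5% DMSO and 6.5% Tween 80. Groups had 7 mice; controls had 10. ILS was calculated from mean survival time of treated versus control mice, excluding 30-day survivors.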
# [29] = system: P388; experiment: Increased life span at the P388 dose of 7 (mg/kg/day); format: functional, Mus musculus; how it was run: as §4
# [30] = Inhibition of growth of lung non-small cell carcinoma PC-7 cell line; format: functional; conditions: Homo sapiens, read-out: ED50 (the source's name); how it was run: as §2
# [31] = Inhibition of growth of lung small cell carcinoma RERF-LC-MA cell line; format: functional; conditions: Homo sapiens; read-out: ED50 (the source's name); how it was run: as §2
# [32] = system: SBC-3; experiment: Inhibition of growth of lung small cell carcinoma SBC-3 cell line; format: functional; conditions: Homo sapiens, read-out: ED50 (the source's name); how it was run: as §1
# [33] = system: Lewis lung carcinoma cell line; experiment: Percentage inhibition of tumor growth at the lewis lung dose of 12 (mg/kg/ day); (p<0.01); format: functional, Mus musculus
# How it was run: (§5)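 Lewis lung carcinoma fragments (2 mm3) implanted sc into male BDF1 mice (5 weeks) on day 0. Compound given iv on days 4–8, in saline or saline with 3.5% DMSO and 6.5% Tween 80. Seven mice per group, 10 controls. Percent inhibition from mean tumour weight versus control on day 17; p<0.05, 0.01 or 0.001 versus control.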
# [34] = system: Lewis lung carcinoma cell line; experiment: Percentage inhibition of tumor growth at the lewis lung dose of 7 (mg/kg/day); (p<0.05); format: functional, Mus musculus; how it was run: as §5
# [35] = system: P388; experiment: Increased life span at the P388 dose of 2.3 (mg/kg/day); format: functional, Mus musculus; how it was run: as §4
structure (smiles),measurement,setting,value
COc1cc([C@@H]2c3cc4c(cc3[C@@H](CCN(C)C)C3COC(=O)[C@@H]32)OCO4)cc(OC)c1O.Cl (stereo partly drawn),ILS max,[1],67%
same,IC50,[2],0.06 µM
same,IC50,[3],36.7 µM
same,IC50,[4],> 100 µM
COc1cc([C@@H]2c3cc4c(cc3[C@@H](CCN(C)N(C)C)C3COC(=O)[C@@H]32)OCO4)cc(OC)c1O.Cl (stereo partly drawn),Survivors,[5],6
same,ILS max,[6],74%
same,IC50,[2],0.02 µM
same,IC50,[3],58.3 µM
same,IC50,[4],> 100 µM
CCCCCCN(C)CC[C@@H]1c2cc3c(cc2[C@@H](c2cc(OC)c(O)c(OC)c2)[C@H]2C(=O)OCC12)OCO3.Cl (stereo partly drawn),Survivors,[7],6
same,IC50,[2],0.019 µM
same,IC50,[3],61.4 µM
same,IC50,[4],> 167 µM
same,ILS max,[8],106%
COc1cc([C@@H]2c3cc4c(cc3[C@@H](O[C@@H]3O[C@@H]5CO[C@@H](C)O[C@H]5[C@H](O)[C@H]3O)[C@H]3COC(=O)[C@H]23)OCO4)cc(OC)c1O [ETOPOSIDE],EC50,[9],13 µg/mL
same,EC50,[10],2.9 µg/mL
same,EC50,[11],59 µg/mL
same,EC50,[12],14 µg/mL
same,EC50,[13],1.5 µg/mL
same,EC50,[14],4.8 µg/mL
same,EC50,[15],19 µg/mL
same,Survivors,[16],3
same,ILS max,[17],102%
same,ILS max,[18],24%
same,ILS max,[19],21%
same,ILS max,[20],81%
same,ILS max,[21],17%
same,ILS max,[22],91%
same,bwc,[23],-0.8 g
same,bwc,[24],-2.6 g
same,bwc,[25],0 g
same,bwc,[26],-3.8 g
same,bwc,[27],-0.4 g
same,IC50,[2],0.01 µM
same,ILS max,[28],196%
same,ILS max,[29],226%
same,EC50,[30],35 µg/mL
same,EC50,[31],> 59 µg/mL
same,EC50,[32],1.6 µg/mL
same,IC50,[3],59.2 µM
same,Inhibition,[33],60%
same,Inhibition,[34],39%
same,ILS max,[35],151%
